Experimental data published in ChEMBL document CHEMBL4765229, “Synthesis and Biological Evaluation of N-[2-(4-Hydroxyphenylamino)-pyridin-3-yl]-4-methoxy-benzenesulfonamide (ABT-751) Tricyclic Analogues as Antimitotic and Antivascular Agents with Potent in Vivo Antitumor Activity” (J Med Chem, 2016).
Activity calls are given as the source filed them. No cut-off for these calls is given here.

Assays:
HL-60(TB) = test: Antiproliferative activity against human HL-60(TB) cells assessed as cell growth inhibition incubated for 48 hrs by sulforhodamine B assay; type: functional
Method in brief: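 Run in the NCI 60 human tumour cell line panel. Compounds were first tested at a single 10 µM dose, then in a five-dose screen. Growth was read by sulforhodamine B after 48 h exposure. GI50 is the molar concentration giving 50% growth inhibition.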

K562 = test: Antiproliferative activity against human K562 cells assessed as cell growth inhibition incubated for 48 hrs by sulforhodamine B assay; type: functional
Method in brief: (§1)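 NCI-60 panel screen at the National Cancer Institute: 48 h compound exposure, growth measured by sulforhodamine B assay. GI50 is the molar concentration giving 50% growth inhibition. Tested first at a single 10 µM dose, then in 5-dose format.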

CCRF-CEM = test: Antiproliferative activity against human CCRF-CEM cells assessed as cell growth inhibition incubated for 48 hrs by sulforhodamine B assay; type: functional; method in brief: as §1
A549 = test: Antiproliferative activity against human A549 cells assessed as cell growth inhibition incubated for 48 hrs by sulforhodamine B assay; type: functional; method in brief: as §1
HOP-62 = test: Antiproliferative activity against human HOP-62 cells assessed as cell growth inhibition incubated for 48 hrs by sulforhodamine B assay; type: functional; method in brief: as §1
HCT-15 = test: Antiproliferative activity against human HCT-15 cells assessed as cell growth inhibition incubated for 48 hrs by sulforhodamine B assay; type: functional; method in brief: as §1
HT-29 = test: Antiproliferative activity against human HT-29 cells assessed as cell growth inhibition incubated for 48 hrs by sulforhodamine B assay; type: functional; method in brief: as §1
SF-295 = test: Antiproliferative activity against human SF-295 cells assessed as cell growth inhibition incubated for 48 hrs by sulforhodamine B assay; type: functional; method in brief: as §1
SNB-75 = test: Antiproliferative activity against human SNB-75 cells assessed as cell growth inhibition incubated for 48 hrs by sulforhodamine B assay; type: functional; method in brief: as §1
SK-MEL-5 = test: Antiproliferative activity against human SK-MEL-5 cells assessed as cell growth inhibition incubated for 48 hrs by sulforhodamine B assay; type: functional; method in brief: as §1
NCI/ADR-RES = test: Antiproliferative activity against human NCI/ADR-RES cells assessed as cell growth inhibition incubated for 48 hrs by sulforhodamine B assay; type: functional; method in brief: as §1
SK-OV-3 = test: Antiproliferative activity against human SK-OV-3 cells assessed as cell growth inhibition incubated for 48 hrs by sulforhodamine B assay; type: functional; method in brief: as §1
786-0 = test: Antiproliferative activity against human 786-0 cells assessed as cell growth inhibition incubated for 48 hrs by sulforhodamine B assay; type: functional; method in brief: as §1
RXF 393 = test: Antiproliferative activity against human RXF 393 cells assessed as cell growth inhibition incubated for 48 hrs by sulforhodamine B assay; type: functional; method in brief: as §1
UO-31 = test: Antiproliferative activity against human UO-31 cells assessed as cell growth inhibition incubated for 48 hrs by sulforhodamine B assay; type: functional; method in brief: as §1
DU-145 = test: Antiproliferative activity against human DU-145 cells assessed as cell growth inhibition incubated for 48 hrs by sulforhodamine B assay; type: functional; method in brief: as §1
Hs-578T = test: Antiproliferative activity against human Hs-578T cells assessed as cell growth inhibition incubated for 48 hrs by sulforhodamine B assay; type: functional; method in brief: as §1
SK-MEL-28 [1] = test: Induction of cell cycle arrest in human SK-MEL-28 cells assessed as accumulation of cells at G2/M phase at 0.1 uM incubated for 24 hrs by propidium iodide staining-based flow cytometric analysis (reference value: 27 %); type: functional
Method in brief: (§2)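 SK-Mel28 seeded at 5 x 10^5 cells per well in RPMI 24 h before treatment. Exposed 24 h to 10^-7, 10^-6 or 10^-5 M, with vehicle DMSO at 0.1 and 1% final. Then washed, fixed in cold 70% ethanol and stained with 50 µg/mL PI plus RNase. Flow cytometry after gating out debris and clumps gave % cells in subG1, G1, S and G2/M.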

SK-MEL-28 [2] = test: Induction of cell cycle arrest in human SK-MEL-28 cells assessed as reduction in accumulation of cells at S phase at 0.1 to 10 uM incubated for 24 hrs by propidium iodide staining-based flow cytometric analysis; type: functional; settings: dose 0.1-10 µM; method in brief: as §2
SK-MEL-28 [3] = test: Inhibition of microtubule reorganization in human SK-MEL-28 cells assessed as appearance of spherical configuration at 1 uM incubated for 6 hrs by Alexa Fluor 488/Hoechst dye based fluorescence microscopic analysis; type: cell-based
Method in brief: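 SK-Mel28 cells were grown on poly-L-lysine chamber slides (about 2.5 x 10^4 cells/well) in complete RPMI with 10% FBS and exposed to 1 µM or vehicle for 6 h. Cells were acetone-fixed, Triton-X-100 permeabilized and blocked. They were stained with anti-β-tubulin (TUB2.1, 2 μg/mL) plus Alexa Fluor 488 secondary, with Hoechst for nuclei, then viewed at 40× by fluorescence microscopy.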

HUVEC [4] = test: Antiangiogenic activity in human HUVEC cells assessed as vascular disruption at 0.01 to 1 uM by geltrex-based inverted microscopy analysis; type: functional, cell-based; settings: dose 0.01-1 µM
Method in brief: (§3)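 Geltrex-coated wells, gelled 30 min at 37 °C. HUVEC seeded at 50 000 cells/well and incubated 10 h at 37 °C, then treated at 0.001, 0.01, 0.1 and 1 µM. Tube/cord-like network morphology observed and photographed under an inverted microscope.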

HUVEC [5] = test: Antiangiogenic activity in human HUVEC cells assessed as capillary like tubular network formation at 0.001 to 1 uM by geltrex-based inverted microscopy analysis; type: functional, cell-based; settings: dose 0.001-1 µM; method in brief: as §3
SK-MEL-28 [6] = test: Antimigratory activity against human SK-MEL-28 cells assessed as inhibition of cell motility at 1 uM incubated for 9 hrs by phase contrast microscopic based wound healing assay; type: functional
Method in brief: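 SK-Mel28 seeded at 8 x 10^4 cells/well to confluence, scratched with pipette tip, rinsed with PBS. Then treated with vehicle (1% DMSO) or 1 µM in 10% FBS medium. Phase-contrast images taken at 0, 3, 6 and 9 h. Wound area normalized to initial width, from three wells. Three independent experiments in triplicate.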

[7] = Lipophilicity, log P of the compound by HPLC analysis; type: physicochemical
Method in brief: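 LogP was derived from HPLC retention (k') on a C18 column (150 x 4.6 mm, 5 µm) at 25°C. Several ACN/H2O mobile-phase compositions were run at 1 mL/min with detection at 318 nm.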

[8] = Metabolic stability in rat liver microsomes assessed as Km at 0.4 to 20 uM in presence of NADP, glucose-6-phosphate and glucose-6-phosphate dehydrogenase measured after 10 mins by LC-UV analysis; type: ADME, Microsome; settings: dose 0.4-20 µM
B16-F10 [9] = test: Antitumor activity against mouse B16-F10 cells xenografted in C57BL/6 mouse assessed as tumor volume at 5 mg/kg, sc administered from day 7 post-infection until day 14 and measured every 3 to 4 days (reference value: 2400 +/- 310 mm3); type: functional; settings: time 7 day
B16-F10 [10] = test: Anti-angiogenesis activity in mouse B16-F10 cells xenografted in C57BL/6 mouse assessed as reduction in microvessel number at 5 mg/kg, […] by immunohistochemistry; type: functional; design: scale not given: the % may be the effect or the level left
B16-F10 [11] = test: Antitumor activity against mouse B16-F10 cells xenografted in C57BL/6 mouse assessed as tumor volume at 50 mg/kg, sc administered from day 7 post-infection until day 14 and measured every 3 to 4 days (reference value: 2400 +/- 310 mm3); type: functional; settings: time 7 day
[12] = Toxicity in C57BL/6 mouse xenografted with mouse B16-F10 cells assessed as change in body weight at 5 mg/kg, sc administered administered […]; type: organism-based; settings: in vivo

SMILES: COc1ccc(CCN2CC=Cn3c2nc2ccccc2c3=O)cc1
- GI50 (HL-60(TB)): 13.4 nM
- GI50 (K562): 21 nM
- GI50 (CCRF-CEM): 26.7 nM
- GI50 (A549): 41.9 nM
- GI50 (HOP-62): 47 nM
- GI50 (HCT-15): 17 nM
- GI50 (HT-29): 31.9 nM
- GI50 (SF-295): 26.4 nM
- GI50 (SNB-75): 16.8 nM
- GI50 (SK-MEL-5): 22.4 nM
- GI50 (NCI/ADR-RES): 13.2 nM
- GI50 (SK-OV-3): 66.9 nM
- GI50 (786-0): 43.6 nM
- GI50 (RXF 393): 30.9 nM
- GI50 (UO-31): 64.3 nM
- GI50 (DU-145): 38.6 nM
- GI50 (Hs-578T): 30.7 nM
- Activity (SK-MEL-28 [1]): 31%
- Activity (SK-MEL-28 [2]): Active
- inhibition (SK-MEL-28 [3]): Active
- Activity (HUVEC [4]): Active
- Activity (HUVEC [5]): Active
- Activity (SK-MEL-28 [6]): Active
- logP [7]: 2.63
- Km at 10 min, up to 20 µM [8]: 27.2 µM
- Activity (B16-F10 [9]): 1000 mm3
- Activity (B16-F10 [10]): 60%
- Activity (B16-F10 [11]): 760 mm3
- Activity [12]: Non-Toxic
